Measured values collected from several papers.
Compare with care: the assays were run in different laboratories.
Target: Atypical kinase COQ8B, mitochondrial (COQ8B, Homo sapiens, UniProt Q96D53)
One construct used (Q96D53 1-544): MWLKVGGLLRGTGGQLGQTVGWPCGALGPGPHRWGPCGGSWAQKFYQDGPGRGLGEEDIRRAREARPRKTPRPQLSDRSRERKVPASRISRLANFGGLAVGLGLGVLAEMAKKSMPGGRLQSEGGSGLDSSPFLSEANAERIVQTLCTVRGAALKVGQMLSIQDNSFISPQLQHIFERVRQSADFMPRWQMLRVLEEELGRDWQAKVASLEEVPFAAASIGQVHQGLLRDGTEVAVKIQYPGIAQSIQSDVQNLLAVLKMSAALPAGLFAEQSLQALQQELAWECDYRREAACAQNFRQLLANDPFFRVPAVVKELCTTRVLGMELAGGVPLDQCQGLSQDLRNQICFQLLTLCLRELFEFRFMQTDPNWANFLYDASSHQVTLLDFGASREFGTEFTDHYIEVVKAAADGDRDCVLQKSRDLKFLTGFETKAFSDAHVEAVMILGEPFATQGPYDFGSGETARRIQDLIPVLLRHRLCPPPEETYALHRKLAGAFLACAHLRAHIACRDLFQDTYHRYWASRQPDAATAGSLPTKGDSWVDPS

Structure (SMILES)	assay	setting	remaining binding
F[C@@H]1CCN(c2nccc(-c3cnn4ncccc34)n2)C1	binding	1 µM	79%
CCCCN(CCCC)C(=O)CN1C[C@@H](c2cc(OC)c3c(c2)OCO3)[C@H](C(=O)O)[C@H]1CC(C)(C)CCC	cell-free assay, competition with immobilised ligand	1 µM	80.2%
C[C@H]1CCN(c2nccc(-c3cnn4ncccc34)n2)C1	binding	1 µM	92%
Cc1nc(N2CC[C@@H](O)C2)ncc1-c1cc(C(F)(F)F)cc2[nH]ncc12	cell-free assay, competition with immobilised ligand	1 µM	100%
COc1ncc2cc3ccccc3nc2c1C#N	cell-free assay, competition with immobilised ligand	5 µM	100%
O=C(NCCCN1CCOCC1)c1ccc(Nc2nccc(-c3cc4ccccc4s3)n2)cc1	binding, competition with immobilised ligand	1 µM	62%
COc1cnc(Nc2cccc(S(N)(=O)=O)c2)nc1N1CCN(c2ccccc2)C(=O)C1	binding, competition with immobilised ligand	1 µM	100%
FC(F)(F)Oc1cccc(-c2cnc3ccc(-c4ccncc4)nn23)c1	cell-free assay, competition with immobilised ligand	5 µM	85%
CN(CCCC(F)(F)F)c1nccc(-c2cnn3ncccc23)n1	binding	1 µM	84%
C[C@@H]1CN(c2cc(-c3nn(C)c4ccc(OC5(C)CC5)cc34)ncn2)C[C@H](C)O1	cell-free assay, competition with immobilised ligand	1 µM	100%
N[C@@H]1CCN(c2nccc(-c3cnn4ncccc34)n2)C1	binding	1 µM	100%
O=C(NCCCC1CCCCC1)c1ccc(CNC(=O)c2cnn(-c3ccccc3)c2C(F)(F)F)cc1	cell-free assay, competition with immobilised ligand	0.1 µM	100%
O=C(Nc1c[nH]nc1C(=O)NC1CCNCC1)c1cc(F)cc(F)c1	binding, competition with immobilised ligand	1 µM	100%
Cc1cnn2ncc(-c3ccnc(N(C)C)n3)c2c1	binding	1 µM	81%
O=C(c1ccc(Nc2nccc(-c3cc4ccccc4s3)n2)cc1)N1CCC(N2CCCC2)CC1	binding, competition with immobilised ligand	1 µM	90%
COCCOc1nc(-c2ccc(Cl)nc2)nc2c1CN(C(=O)c1ncn3ccccc13)CC2	cell-free assay, competition with immobilised ligand	0.1 µM	100%
C[C@@H](c1ccc(-n2cnc3c(N)ncnc32)cc1)N1CCc2nn(C)c(Cc3ccccc3)c2C1=O	binding, competition with immobilised ligand	0.1 µM	80%
O=C(NS(=O)(=O)c1ccc(NCC2CCOCC2)c([N+](=O)[O-])c1)c1ccc(N2CCN(Cc3ccc(C(F)(F)F)cc3-c3ccc(Cl)cc3)CC2)cc1Oc1cnc2[nH]ccc2c1	cell-free assay, competition with immobilised ligand	1 µM	90%
O=C(c1ccc(Nc2ncc(Cl)c(-c3cc4ccccc4s3)n2)cc1)N1CCC(N2CCCC2)CC1	binding, competition with immobilised ligand	1 µM	44%
CNC(=O)[C@@H]1CC[C@@H](n2c(-c3ccc4cnccc4c3)nc3ccc(C(=O)NCc4cccc(C(N)=O)c4)cc32)C1	binding, competition with immobilised ligand	1 µM	99%
CN(C)c1nccc(-c2cnc3ncccn23)n1	binding	1 µM	75%
CCS(=O)(=O)c1cc2cc(C[C@@](O)(CC(C)(C)c3ccc(F)cc3C(N)=O)C(F)(F)F)[nH]c2cn1	cell-free assay, competition with immobilised ligand	1 µM	100%
